# Rows were chosen to be rich in hits. Some 1.1% of all compounds tested hit in one or more screens of this group.
# T cell modulator = modulates CD8 T cell binding to vesicles; 2C CD8+ T cell-vesicle binding, flow cytometry; active compounds read low; response (vesicle binding), % at 7 µM; hit rate 0.068% among 330,000; AID 2052;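 active means response, share of CD8 T cells binding vesicles, and their 90th percentile fluorescence all below set limits, cut at about 80% in these data, passing the limit was not always enough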;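 further: values below 100% mean blocked vesicle binding to the CD8+ T cells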
#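 material = purified 2C TCR transgenic mouse naive CD8+ T cells | controls = Unloaded micro-vesicles (low), QL9 vesicles with 0.7% DMSO (high) | detection = cytometric PE anti-B7-1 and Alexa647 anti-CD8 signals after 1% paraformaldehyde fixation | incubation = binding step 1.5 h, 37 °C, antibody labelling 20 min, ice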
# CaV13 FRET inh = Primary screen for inhibitors of IQ motif and Ca2+-dependent inactivation inhibitor domain binding in CACNA1D, Förster resonance energy transfer in living cells, … | hit rate 0.098% among 340,000 | inhibition, % at 12.3 µM | AID 743397 | HEK cells, CFP/YFP FRET ICDI-IQ, plate reader, 10 min; percent FRET-ratio fall versus neutral wells;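 active means mean replicate inhibition of at least 30% and at least 1% of replicates passing that level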;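 further: 0% = median of the neutral control wells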
# procasp7 counter = activates human procaspase-7, counter-screen for procaspase-3 activators. hit rate 0.093% among 330,000. activation, % at 8.5 µM. recombinant procaspase-7, Ac-DEVD-pNA absorbance 405 nm; D23A/D198A/D206A triple mutant, cannot self-cleave; scale: DMSO 0, 5 µM enzyme 100. P55210;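 active means percent activation above the screen-wide mean plus 3 SD, cut at about 25% in these data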
#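 Assay system – Uncleavable procaspase-7 mutant enzyme · Quantity – 2 µM procaspase-7 mutant as dispensed · Times – 1 h preincubation, 2 h reaction · Dosing – single nominal 8.5 µM compound dose, 0.8% DMSO final · Buffer or medium – Zinc-free 50 mM HEPES buffer, pH 7.4, with NaCl and Triton X-100 · Detection – Epi-absorbance of released pNA at 405 nm, two timepoints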
# GRK2 aptamer HTS = inhibitors of human GRK2 displacing RNA aptamer; hit rate 0.59% among 330,000; P25098; inhibition of aptamer binding, % at 10 µM; bead flow cytometry, FAM-aptamer displacement from GRK2;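 active means inhibition of aptamer binding above 40%, roughly 3 SD of noise, on plates passing a quality check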;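 further: median bead fluorescence of bound FAM aptamer so fluorescent compounds give negative values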
# Target sequence (P25098 whole entry, looked up): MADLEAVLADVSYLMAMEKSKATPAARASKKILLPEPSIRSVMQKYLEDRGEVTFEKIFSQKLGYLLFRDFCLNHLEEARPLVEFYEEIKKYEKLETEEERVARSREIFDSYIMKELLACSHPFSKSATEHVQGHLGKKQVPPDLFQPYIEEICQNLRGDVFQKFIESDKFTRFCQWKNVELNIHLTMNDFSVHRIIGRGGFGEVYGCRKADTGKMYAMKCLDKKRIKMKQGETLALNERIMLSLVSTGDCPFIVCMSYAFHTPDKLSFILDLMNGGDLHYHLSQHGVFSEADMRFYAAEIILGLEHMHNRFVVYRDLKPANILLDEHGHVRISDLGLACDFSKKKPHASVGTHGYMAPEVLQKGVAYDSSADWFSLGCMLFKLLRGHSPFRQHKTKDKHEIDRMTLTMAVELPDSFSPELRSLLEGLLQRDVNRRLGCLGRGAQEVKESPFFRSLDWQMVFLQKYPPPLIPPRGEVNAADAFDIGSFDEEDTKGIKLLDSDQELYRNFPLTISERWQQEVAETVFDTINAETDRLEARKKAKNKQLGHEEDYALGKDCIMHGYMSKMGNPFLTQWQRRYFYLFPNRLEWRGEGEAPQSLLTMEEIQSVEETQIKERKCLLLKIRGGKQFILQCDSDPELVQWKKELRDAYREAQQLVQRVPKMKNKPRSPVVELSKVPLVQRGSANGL
# procasp3 activ = activates human procaspase-3; activation, % at 8.5 µM; recombinant procaspase-3 D3A, Ac-DEVD-pNA absorbance 405 nm; hit rate 0.11% among 330,000;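 active means activation above the mean of all tested compounds plus 3 SD, cut at about 21% in these data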;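 further: 0% = DMSO alone and 100% = DMSO wells spiked with extra 5 µM PC-3 D3A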
#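 assay system = Procaspase-3 D3A mutant | signal = absorbance at 405 nm, 0 and 120 min | times = 1 h preincubation plus 2 h reaction at 25 °C | repeats = single replicate | read-out = % activation between DMSO and enzyme-spiked controls | medium = Zinc-free HEPES saline buffer with Triton X-100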
# aDG glyco act = increases alpha dystroglycan glycosylation. Pro5-aDG cells, alpha-DG glycosylation AlphaScreen (IIH6); 0% Pro5, 100% B10-LARGE cell signal. activation, % at 10 µM. hit rate 0.22% among 360,000;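 active means activation of at least 8% versus controls, or a plate z-score of at least 8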;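 further: Pro5 are CHO cells carrying HIG-tagged alpha-DG that lacks glycosylation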
# procasp7 triplic = activates human procaspase-7, counter-screen for procaspase-3 activators | activation, % at 8.5 µM | shares compounds with procasp3 activ | recombinant procaspase-7, Ac-DEVD-pNA absorbance; asp23/198/206-to-Ala mutant, cannot self-cleave | 210 tested, under 10 active;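 active means mean activation above a set limit taken from an earlier procaspase-7 screen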;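 further: 0% = DMSO wells and 100% = DMSO plus 5 µM procaspase-7 enzyme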
# procasp3 conf = procaspase-3 (human) activation, confirmed. shares compounds with procasp3 activ. recombinant PC-3 D3A, Ac-DEVD-pNA absorbance 405 nm; 100% is higher-enzyme control. activation, % at 8.5 µM. hit rate 10% among 210. AID 488954;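 active means mean activation above a set limit carried over from the earlier primary screen, cut at about 22% in these data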
# PC3 D3A act = counter-screen: procaspase-3 (human) activation. 290 tested, under 10 active. recombinant PC-3 D3A, Ac-DEVD-pNA absorbance 405 nm; aspartates 9, 28, 175 changed to alanine; 100% = enzyme control. activation, % at 8.5 µM. shares compounds with procasp7 counter. AID 493114;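 active means mean percent activation across triplicates above a set limit taken from the earlier primary procaspase-3 screen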;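 further: 0% = DMSO wells and 100% = DMSO wells with 5 µM added PC-3 D3A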
# PC7 dual conf = procaspase-7 (human) activation, dual activator confirmation | shares compounds with procasp7 counter | recombinant procaspase-7, Ac-DEVD-pNA absorbance 405 nm; D23A/D198A/D206A mutant that cannot self-cleave | activation, % at 8.5 µM | 290 tested, under 10 active;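 active means mean activation above a set limit carried over from the earlier primary screen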;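 further: 0% = DMSO only and 100% = DMSO with added 5 µM PC-7 enzyme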
# GRK2 CP1 = human GRK2 inhibition confirmation, cherry pick 1; shares compounds with GRK2 aptamer HTS; hit rate 4% among 2,000; aptamer displacement, % at 10 µM; AID 504451; bead-bound GRK2, FAM-aptamer displacement, flow cytometry;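 active means aptamer displacement above 40%, near three times the noise of non-fluorescent compounds, on plates passing quality checks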;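 further: negative values mostly reflect intrinsic compound fluorescence rather than true enhancement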
# Aptamer quench 1 = fluorescent aptamer quenching in GRK2 counter-screen dose response. AID 504521. fluorescence change (kMESF span), kMESF (test concentration not listed). Fluorescent RNA aptamer beads, flow cytometry; active compounds read high. 110 tested, under 10 active. shares compounds with GRK2 aptamer HTS;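 active means compounds whose bead fluorescence drops by more than 37 kMESF across the dose range, marking them as dye quenchers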
# FAM quench CP1 = counter-screen for GRK2 aptamer inhibitors: fluorescent aptamer quenchers; shares compounds with GRK2 aptamer HTS; AID 504580; Carboxyfluorescein RNA aptamer on beads, flow cytometry quenching; active compounds read low; 2,000 tested, under 10 active; fluorescence response (% of DMSO), % at 10 µM;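 active means compounds that quench the bead-bound fluorescent RNA probe, cutting fluorescence to under half of the solvent control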;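 further: counterscreen run without GRK2 so only probe quenching by compound is measured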
# GRK2 CP2 = human GRK2 inhibition confirmation, cherry pick 2. shares compounds with GRK2 aptamer HTS. bead-bound GRK2, FAM-aptamer displacement, flow cytometry. inhibition of aptamer binding, % at 10 µM. 360 tested, under 10 active;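 active means inhibition of aptamer binding above 40%, about triple the noise seen with nonglowing compounds, on plates passing quality control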;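 further: negative values mostly come from compounds that fluoresce themselves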
# FAM quench SP = counter-screen for GRK2 binding hits: quenchers of fluorescent RNA aptamer | shares compounds with GRK2 aptamer HTS | carboxyfluorescein RNA aptamer beads, flow cytometry quenching; active compounds read low | fluorescence response vs DMSO, % at 10 µM | 360 tested, under 10 active | AID 588494;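 active means response vs DMSO under 50%, meaning signal dropped by over half, treated as fluorescence quencher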;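 further: labelled aptamer on streptavidin beads without GRK2 as a quench counter-screen; 100% = bead fluorescence of DMSO wells and lower means quenching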
# * marks the source's active call; other numbers are inactive results; i = inactive; x = not tested or not shown.
SMILES,T cell modulator,CaV13 FRET inh,procasp7 counter,GRK2 aptamer HTS,procasp3 activ,aDG glyco act,GRK2 CP1,FAM quench CP1,others
NC(Cc1ccccc1Cl)c1nn[nH]n1 (stereo unspecified),x,-17.6,x,x,x,0.2,x,x,
O=C(Nc1ccccc1)Oc1ccccc1,193.0,-7.4,2.9,3.0,-2.9,0.0,x,x,
O=C(NCCN1CCC2(CC1)C(=O)NCN2c1ccccc1)c1ccc(OC(F)(F)F)cc1,x,-9.3,x,x,x,x,x,x,
COc1ccccc1-n1c(O)c(C=NCc2ccc3c(c2)OCO3)c(=O)[nH]c1=O,117.6,-5.3,9.6,1.0,-9.0,0.2,x,x,
O=C(NCCN1CCC2(CC1)C(=O)NCN2c1ccccc1)C(c1ccccc1)c1ccccc1,x,-11.4,x,x,x,x,x,x,
Cc1ccc(OC(=O)N(C)C[C@H]2OCc3cnnn3CCCC(=O)N([C@H](C)CO)C[C@H]2C)cc1,x,-3.7,x,x,x,x,x,x,
Cc1ccc(NC(=O)c2cn(CCC#N)nc2-c2ccc3c(c2)OCCO3)c([N+](=O)[O-])c1,213.3,-3.6,-2.6,3.0,-6.4,-0.3,x,x,
CC(=Nc1ccc2c(c1)CCC2)c1c(O)n(C2CCCCC2)c(=O)[nH]c1=O,177.0,-4.8,1.7,0.0,-0.1,-0.1,x,x,
CC[n+]1c(/C=C/C=C/c2ccc(N(C)C)cc2)sc2ccccc21,333.9,-7.3,-3.5,22.0,39.1*,1.9,x,x,procasp7 triplic=-6.0;procasp3 conf=-5.3
Cc1cc(=O)oc2c(C)c(OCC(=O)N3CCN(Cc4ccccc4)CC3)ccc12,329.2,-6.2,6.2,0.0,4.1,-0.1,3.5,102.1,
CCCCn1c(O)c(C=NCc2ccc3c(c2)OCO3)c(=O)[nH]c1=O,161.8,-4.7,3.0,94.0*,-6.3,0.0,-1.0,96.3,
CCCOC(=O)c1c(N)n(Cc2cccs2)c2nc3ccccc3nc12,742.6,-5.0,6.5,0.0,47.6*,1.5,x,x,procasp7 triplic=-20.0;procasp3 conf=-12.5
Nc1c(C(=O)NCc2ccco2)c2nc3ccccc3nc2n1Cc1ccccc1,90.3,-3.9,45.8*,3.0,-2.2,1.1,x,x,PC3 D3A act=-27.3;PC7 dual conf=-35.1
CCOC(=O)CNC(=O)N1Cc2cc(Br)ccc2-n2nncc2C1,x,-4.3,x,x,x,x,x,x,
O=C(NCCN1CCC2(CC1)C(=O)NCN2c1ccccc1)c1ccc(F)cc1F,x,-11.7,x,x,x,x,x,x,
CN1OC[C@@H]2CN3C4(C[C@@H]21)c1ccccc1C3(c1ccccc1)c1ccccc14,x,-2.9,x,x,x,x,x,x,
NCCc1c[nH]c2ccccc12,173.7,x,11.8,62.0*,4.0,-0.3,-6.5,99.6,
CCN1/C(=C\C=C\C2=[N+](CC)c3ccccc3C2(C)C)C(C)(C)c2ccccc21,i,x,6.4,70.0*,4.5,1.3,23.8,99.6,
O=C1NCN(c2ccccc2)C12CCN(C(c1ccccc1OC(F)(F)F)c1nnnn1C1CCCC1)CC2 (stereo unspecified),x,-9.3,x,x,x,0.1,x,x,
N#CCCn1cc(C(=O)Nc2ccc([N+](=O)[O-])cc2)c(-c2ccc3c(c2)OCCO3)n1,199.7,x,-10.4,66.0*,3.5,-0.4,x,x,GRK2 CP2=21.6;FAM quench SP=100.0
CCC(=Nc1ccc2c(c1)CCC2)c1c(O)n(C2CCCCC2)c(=O)[nH]c1=O,162.9,-3.7,-7.6,100.0*,1.1,0.0,0.9,108.2,
O=c1[nH]c(=O)n(Cc2ccco2)c(O)c1C=NCc1ccc2c(c1)OCO2,331.9,-4.6,9.5,0.0,-0.3,0.0,0.8,102.2,
O=C1NC(=O)N(c2ccc3c(c2)OCO3)C(=O)/C1=C\c1ccc(-c2ccccc2C(=O)O)o1,201.8,-15.2,-21.0,60.0*,-5.9,0.0,47.4*,96.1,Aptamer quench 1=4.3
Cc1ccc(-c2nc3ccccc3c(=O)n2-c2cccc(C)n2)cc1,394.4,-4.6,9.1,1.0,44.4*,0.0,x,x,procasp7 triplic=1.3;procasp3 conf=3.5
CN(C)c1ccc(/C=C/C=C/c2sc3ccccc3[n+]2C)cc1,829.8,-5.0,-3.7,0.0,4.6,2.8,x,x,
COC(=O)c1ccc(NC(=O)NC(=O)Oc2ccccc2)cc1,363.1,-2.2,4.5,81.0*,0.9,-0.1,-0.6,97.7,
O=C(NCCN1CCC2(CC1)C(=O)NCN2c1ccccc1)c1cc(C(F)(F)F)ccc1C(F)(F)F,x,-9.8,x,x,x,x,x,x,
O=C1NC(=O)N(c2ccc3c(c2)OCO3)C(=O)/C1=C/c1ccc(N2CCCCC2)o1,846.7,-5.8,-18.9,0.0,-5.8,-0.1,x,x,
